Screens (PubChem BioAssay)
Sampled rows, rich in hits. Any-hit rate of the full collection: about 3.5%.
MrgX1 ag: agonists of human MrgX1 receptor; Q96LB2; MrgX1-HEK293 cells, Fluo-4 calcium fluorescence, agonist mode; hits give high values; B-score at 10 µM; hit rate 0.44% among 310,000; AID 588627;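 active = calcium response B-score plate-corrected fluorescence ratio at least 3 library SD, with starting fluorescence B-score inside 5 SD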
Target sequence (Q96LB2 whole entry, looked up): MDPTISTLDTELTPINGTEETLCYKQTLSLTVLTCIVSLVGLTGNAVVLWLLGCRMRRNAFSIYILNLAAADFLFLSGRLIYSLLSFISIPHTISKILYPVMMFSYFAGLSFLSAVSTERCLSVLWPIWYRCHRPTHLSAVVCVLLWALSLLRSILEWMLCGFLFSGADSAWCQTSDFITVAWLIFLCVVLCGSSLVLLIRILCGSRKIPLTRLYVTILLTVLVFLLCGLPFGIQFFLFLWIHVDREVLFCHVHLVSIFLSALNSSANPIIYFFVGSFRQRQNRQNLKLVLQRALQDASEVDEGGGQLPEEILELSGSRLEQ
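Test system: HEK293 cells stably expressing human MrgX1 receptor; Input: fifteen thousand cells per well; Dosing: compound delivered in addition one of three; Schedule: overnight seeding, then 1 h dark dye loading; Technique: Fluo-4 NW calcium fluorescence; Measure: B-scored fluorescence response ratio; Controls: positive and negative controls per plate.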
RGS4 pot: potentiators or activators of RGS4. AID 463111. B-score at 10 µM. hit rate 0.92% among 310,000. HEK293 M3R/inducible RGS4, carbachol calcium flux Fluo4; hits give low values;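 active = B-score of the integrated calcium signal more than 4 SD below the library mean, with starting fluorescence not abnormally high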;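 note: negative B-score means reduced calcium response which marks RGS4 activation or potentiation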
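test system = M3R-expressing HEK293 line, RGS4 induced by doxycycline | probe or stimulus = carbachol at ECmax as muscarinic agonist stimulus | timing = dye loading 30 min 37 °C, buffer rest 30 min RT | signal = calcium dye Fluo4 fluorescence | evaluation = B score from integrated fluorescence ratio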
MrgX1 antag: human MrgX1 receptor antagonism, primary screen | MRGX1-HEK293 calcium flux, Fluo-4, BAM8-22 antagonism; hits give low values | B-score at 10 µM | hit rate 1.3% among 310,000 | AID 588676;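 active = calcium-response B-score plate-corrected more than 3 library SD below zero, starting fluorescence within 5 deviations, no agonist response on first addition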;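 note: peak minus trough fluorescence over baseline after final BAM8-22 challenge near maximal dose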
MrgX1 allo act: allosterically activates human MrgX1 receptor signaling. Q96LB2. MrgX1-HEK293, Fluo-4 calcium flux, FDSS; hits give high values. hit rate 0.63% among 310,000. AID 588675. B-score at 10 µM;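 active = plate-corrected calcium response at least 3 library SD above typical, normal starting fluorescence, not activating the receptor alone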;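 note: compound read alongside a low EC10 to EC30 dose of BAM8-22 agonist; peak minus trough fluorescence over baseline measured at the second addition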
RGS4 inh: human RGS4 inhibition. P49798. HEK293 M3R/RGS4 inducible, Fluo-4 calcium flux; hits give high values; triggered by carbachol at its EC20. B-score at 10 µM. hit rate 0.45% among 310,000. AID 463165;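 active = B-score, a plate-corrected calcium signal, over three deviations above library mean, with baseline fluorescence within five deviations of library mean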;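 note: RGS4 expression induced by doxycycline in cells with stable M3 receptor; B-score is computed from the integrated fluorescence ratio over baseline after carbachol; higher B-score means a larger calcium signal and so more RGS4 inhibition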
Target sequence (P49798 whole entry, looked up): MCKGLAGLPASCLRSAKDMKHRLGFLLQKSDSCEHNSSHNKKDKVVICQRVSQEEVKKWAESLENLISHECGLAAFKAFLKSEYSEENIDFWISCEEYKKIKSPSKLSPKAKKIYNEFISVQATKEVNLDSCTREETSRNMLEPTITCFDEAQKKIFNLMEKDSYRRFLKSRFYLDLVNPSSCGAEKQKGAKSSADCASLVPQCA
MrgX1 ag confirm: confirmation of human MrgX1 receptor agonists | shares compounds with MrgX1 ag | MrgX1-HEK293, Fluo-4 calcium fluorescence, FDSS | activation, % at 10 µM | hit rate 78% among 600 | AID 602412;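 active = calcium signal rise, corrected for plate position, at least 3 library SD high, with starting brightness within 5 such deviations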
HEK293 Ca flux: counter-screen for MrgX1 antagonists: effect in parental HEK293 cells; fluorescence ratio F(max-min)/F0 at 10 µM; shares compounds with MrgX1 antag; Fluo-4 calcium fluorescence, FDSS; hit rate 2% among 4,000;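 active = duplicate-averaged calcium fluorescence ratio at least three times the standard deviation of buffer wells, a nonspecific response in parental cells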
HEK293 Ca counter: counter-screen for MrgX1 allosteric activators: effect in parental HEK293 cells. fluorescence ratio F(max-min)/F0 at 10 µM. parental HEK293 calcium flux, Fluo-4 fluorescence ratio; hits give high values. shares compounds with MrgX1 antag. hit rate 0.4% among 4,000;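 active = calcium fluorescence ratio, averaged over duplicates, at least 3 SD of the buffer-well ratio, meaning a nonspecific response in receptor-free cells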;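 note: untransfected parental HEK293 lacking MrgX1 used as counterscreen for MrgX1 allosteric activators; fluorescence change taken during the second addition on a kinetic imager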
HEK293 Ca cntr2: MrgX1 activator counter-screen hit in parental HEK293 cells; shares compounds with MrgX1 antag; Fluo-4 calcium fluorescence (FDSS); hits give high values; fluorescence ratio F(max-min)/F0 at 10 µM; hit rate 8.7% among 4,000; AID 624115;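 active = calcium fluorescence ratio at least three times the spread of buffer wells, meaning a non-specific response in parental cells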
Hits are given with their value; n = inactive; x = not tested or not shown.

SMILES	MrgX1 ag	RGS4 pot	MrgX1 antag	MrgX1 allo act	RGS4 inh	MrgX1 ag confirm	HEK293 Ca flux	HEK293 Ca counter	HEK293 Ca cntr2
CCC(CC)c1nc(C#N)c(NCc2ccccc2)o1	27	n	n	n	n	230%	n	n	50
Cc1ccc(-n2c(CCC(=O)O)ccc2-c2cccs2)cc1	33	n	n	n	n	149%	n	n	n
COc1ccc(C2C=C(c3ccccc3)Nc3nnnn32)cc1 (stereo not drawn)	33	n	n	n	n	n	n	n	n
Cc1ccsc1/C=C/c1ccc2ccccc2n1	n	n	n	n	n	x	x	x	x
CCn1cc(CN2CCC(Oc3ccc(C(=O)N4CCCCC4)cc3)CC2)cn1	n	n	n	n	n	x	x	x	x
CCC1(CC)NC(=O)N(CC(=O)N2CCN(S(=O)(=O)c3cccc(F)c3)CC2)C1=O	n	n	n	n	n	x	x	x	x
CC(=Nc1cccc(O)c1)c1sc2ccccc2c1O	28	n	n	n	n	144%	n	n	n
COc1cccc(/C=C2\CCc3ccccc3C2=O)c1	n	n	n	n	n	x	x	x	x
Cc1cc(-c2csc(N)n2)c(C)n1C	31	n	n	n	n	150%	n	n	n
O=C(O)Cc1sc(Nc2ccc(F)cc2)nc1-c1cccs1	32	n	n	n	n	n	n	n	n
Cc1cc2nc(-c3ccc(SCC(=O)Nc4ccc(S(=O)(=O)N5CCCC5)cc4)nc3)[nH]c2cc1C	n	n	n	n	n	x	x	x	x
CC(=O)Nc1ccc(SCC(=O)OCC(=O)NC(=O)NCc2ccco2)cc1	n	n	n	n	n	x	x	x	x
O=C(O)c1cc(Cl)c2c(c1)[C@@H]1C=CC[C@@H]1[C@H](c1ccc(S(=O)(=O)N3CCOCC3)cc1)N2	n	n	n	n	n	x	x	x	x
O=S(=O)(Nc1ccc2c(c1)OCO2)c1ccccc1	n	n	n	n	n	x	x	x	x
CN(Cc1cccs1)C(=O)CCCc1c[nH]c2ccccc12	27	n	n	n	n	161%	n	n	n
CCOc1cccc(-c2c(C(=O)N/N=C(\C)c3ccncc3)nnn2-c2nonc2N)c1	n	n	n	n	n	x	x	x	x
O=C(C1Cc2ccccc2CN1S(=O)(=O)c1ccc(F)cc1)N1CCCCC1 (stereo not drawn)	33	n	n	n	n	243%	n	n	74
Cc1cccc(OCC(=O)Nc2ccccc2N2CCCCC2)c1C	n	n	n	n	n	x	x	x	x
CCCCCNCc1ccc(Cl)cc1	n	n	n	n	n	x	x	x	x
CCOC(=O)/C(C#N)=C/c1cn(CCC(=O)O)nc1-c1ccc(OC)cc1	n	n	n	n	n	x	x	x	x
CNc1nc(NCc2ccccc2)c2ccccc2n1	76	n	n	n	n	253%	n	n	n
OC(CC#CCN1CCCC1)(c1ccccc1)c1ccccc1	n	n	n	n	n	x	x	x	x
S=c1[nH]nc(COc2ccccc2)n1/N=C/c1ccncc1	n	n	n	n	n	x	x	x	x
Cc1nnc(NC(=O)c2sc3nc(-c4cccs4)cc(C(F)(F)F)c3c2N)s1	31	n	n	n	n	299%	0.3	n	63
N#Cc1nc(Cc2ccccc2)oc1NCc1ccccc1	31	n	n	n	n	108%	n	n	n
CC(C)Nc1nc2nonc2nc1Nc1ccccc1	29	n	n	n	n	175%	n	n	n
O=C(NCc1ccccn1)c1ccc(N2CCCC2)c([N+](=O)[O-])c1	n	n	n	n	n	x	x	x	x
Cc1ccc(C2C(C#N)=C(N)Oc3n[nH]c(-c4cccnc4)c32)o1 (stereo not drawn)	36	n	n	n	n	167%	n	n	n
CCCCC[n+]1cccc2c3ccccc3ccc21	n	n	n	n	n	x	x	x	x
